Source: PubChem BioAssay (several laboratories)
Hits are enriched below; roughly 0.88% of the tested compounds scored in any of these assays.
CXCR6 inh = inhibitors of human CXCR6 receptor; O00574; CHO-K1 PathHunter CXCR6 beta-arrestin, luminescence; inhibition, % at 20 µM; actives 0.36% (n = 360,000); AID 602244; in the data active = inhibition above about 34%, passing the limit was not always enough;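 also: antagonist mode with CXCL16 agonist at 10 nM final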
Target sequence (O00574 whole entry, looked up): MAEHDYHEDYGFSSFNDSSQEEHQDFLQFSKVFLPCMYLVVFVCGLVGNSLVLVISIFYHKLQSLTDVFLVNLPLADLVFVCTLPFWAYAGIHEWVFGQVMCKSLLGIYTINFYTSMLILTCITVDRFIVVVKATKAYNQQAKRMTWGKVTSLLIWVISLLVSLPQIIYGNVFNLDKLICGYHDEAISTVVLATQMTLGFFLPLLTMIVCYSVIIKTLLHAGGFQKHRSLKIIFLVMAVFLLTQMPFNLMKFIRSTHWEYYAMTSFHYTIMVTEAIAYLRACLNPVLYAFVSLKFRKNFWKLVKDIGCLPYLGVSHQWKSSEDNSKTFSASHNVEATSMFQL
APJ ag = APJ receptor agonism. P35414. CHO-K1 APJ PathHunter beta-arrestin, luminescence; 0% DMSO wells, 100% apelin. activation, % at 20 µM. actives 0.11% (n = 330,000);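 active = activation more than six SD over the plate average, tested at 20 µM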
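Assay system: CHO-K1 APJ beta-arrestin complementation cell line / Compound: single test compound dose, 20 µM final, 1% DMSO / Times: overnight seeding, 90 min compound at 25 °C, 1 h detection / Technique: beta-gal luminescence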
APJ antag = APJ receptor antagonism | P35414 | CHO-K1 APJ beta-arrestin complementation, luminescence | inhibition, % at 20 µM | actives 0.32% (n = 330,000) | AID 2521;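 active = inhibition above about 40% at 20 µM, limit read from the data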;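 also: cells challenged with 10 nM apelin-13 agonist together with compound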
CCR6 antag = blocks CCL20-driven beta-arrestin recruitment at human CCR6; P51684; CHO-K1 CCR6 PathHunter beta-arrestin, luminescence, CCL20-stimulated; inhibition, % at 20 µM; actives 0.49% (n = 340,000); AID 493098;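 active = compounds whose inhibition of the agonist-driven luminescence signal at 20 µM reaches about 50%, limit read from the data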;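 also: cells stimulated with CCL20 at 14 nM final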
PKA-R1A activ = activators of PKA-R1A complex; actives 0.083% (n = 340,000); PKA-R1A dissociation, Cy5-IP20 fluorescence polarization; scaled: DMSO 0%, 113 µM cGMP 100%; activation, % at 11.4 µM;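 active = percent activation above the mean of all tested compounds plus 3 SD, cut at about 19% in these data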;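 also: higher means more PKAc released from R1A so a rise in polarization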
PKA-R2B act = PKA-R2B complex activation | P22694+P31323 | PKA-R2B holoenzyme dissociation, Cy5-IP20 fluorescence polarization; R2B truncated from residue 108, S112A mutant; 0% DMSO only, 100% 113 µM cGMP | activation, % at 11.4 µM | actives 0.079% (n = 340,000);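 active = activation above a cutoff set at the mean over all compounds plus 3 SD, cut at about 18% in these data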;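 also: higher means more holoenzyme dissociation and a rise in polarization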
Target sequence (P31323 whole entry, looked up, other chains not shown, the tested form may be a part): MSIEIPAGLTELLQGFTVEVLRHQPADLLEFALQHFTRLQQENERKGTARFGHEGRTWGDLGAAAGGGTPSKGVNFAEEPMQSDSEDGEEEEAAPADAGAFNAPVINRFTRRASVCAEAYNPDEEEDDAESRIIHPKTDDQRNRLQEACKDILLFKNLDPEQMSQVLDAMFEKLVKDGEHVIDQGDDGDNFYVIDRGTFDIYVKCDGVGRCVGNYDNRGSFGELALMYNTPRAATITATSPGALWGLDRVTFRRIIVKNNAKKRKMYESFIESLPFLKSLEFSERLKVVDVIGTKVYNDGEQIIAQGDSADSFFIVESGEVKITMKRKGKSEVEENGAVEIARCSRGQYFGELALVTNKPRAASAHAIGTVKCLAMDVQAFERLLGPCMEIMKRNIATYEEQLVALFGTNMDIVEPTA
APJ ag conf = APJ receptor agonism confirmation; shares compounds with APJ ag; CHO-K1 APJ PathHunter beta-arrestin, luminescence; activation, % at 20 µM; actives 10% (n = 310);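 active = activation above 40%, taking the highest of four retests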
Each line names hits and unclear results; the compound was inactive in the other large screens (follow-up assays come after a bar, where shown).

N/C(Cc1cccc2ccccc12)=N\OC(=O)c1ccccc1F	none
Cc1nnc(N2CCCC(C(=O)Nc3cc(F)ccc3F)C2)c2nn(-c3ccccc3)c(C)c12 (stereo not given)	APJ ag 21.1 | APJ ag conf inactive
O=C(Nc1ccc(NC(=O)c2ccc([N+](=O)[O-])cc2[N+](=O)[O-])cc1)c1ccco1	APJ ag 11.1 | APJ ag conf inactive
Cc1ccc(-c2cc(C(=O)Nc3ccncc3)c3ccccc3n2)cc1	APJ ag 30.6 | APJ ag conf inactive
N/C(=N\OC(=O)c1cccnc1)c1ccccc1Cl	APJ ag 8.9 | APJ ag conf inactive
CC(C)C(=O)N1CCN(c2ccc(NC(=O)COc3ccccc3[N+](=O)[O-])cc2)CC1	APJ ag 15.9 (no result: PKA-R1A activ, PKA-R2B act) | APJ ag conf 53.9
Cn1cccc1Cc1nnc(SCC(N)=O)n1CCc1ccccc1	none
C[C@@H](NC(=O)[C@@H]1CCCN1C(=O)[C@@H]1CCCN1)c1ccccc1	none (no result: APJ ag, APJ antag, CCR6 antag, PKA-R1A activ, PKA-R2B act)
CC(C)(C)OC(=O)NCCCCCNC(=O)c1nc[nH]c1C(=O)NCc1ccc(CNC(=O)OC(C)(C)C)cc1	APJ ag 11.9 | APJ ag conf inactive
CCOC(=O)C1=C(Cn2cnc3ccccc32)NC(=O)NC1c1cc(C)ccc1C (stereo not given)	APJ ag 62.2 | APJ ag conf 58.6
O=C(NC1CCCCC1)c1cc2ccccc2cc1O	APJ ag 13.4 | APJ ag conf inactive
CCc1nc2ccc(C(=O)Nc3cccc(NS(C)(=O)=O)c3)cn2c1N(CC)Cc1cccc(Br)c1	none (no result: APJ ag, APJ antag, CCR6 antag, PKA-R1A activ, PKA-R2B act)
Fc1cccc(Cc2c(-c3ccc(Cl)cc3)nc3ccc(Br)cn23)c1	none (no result: APJ ag, APJ antag, CCR6 antag, PKA-R1A activ, PKA-R2B act)
CCc1nnc(NC(=O)c2ccncc2)s1	none
N#CC(Sc1ccccn1)c1ccc(Cl)cc1 (stereo not given)	none
Cc1cccc(C(=O)O/N=C(\N)Cc2cccc3ccccc23)c1	APJ ag 42.0 | APJ ag conf inactive
Cc1ccc(Cl)cc1NC(=O)C1C2CCC(O2)C1C(=O)O (stereo not given)	none
O=C(Cn1ncc2c([nH]c3ccccc32)c1=O)Nc1ccc(CN2CCCCC2)cc1	APJ ag 90.8 | APJ ag conf inactive
CCOC(=O)C1=C(CSc2nccn2C)NC(=O)NC1c1cc(C)ccc1C (stereo not given)	none
Cc1ccc(-c2csc3nc(CSc4nnc(-c5ccc(Cl)cc5)n4C)[nH]c(=O)c23)cc1	none
Cc1cc(N/N=C/c2ccc(O)cc2)c2cccc(C)c2n1	none
CCN(CC)CCNC(=O)c1cc(-c2cccnc2)nc2ccc(S(=O)(=O)N3CCC(C)CC3)cc12	APJ ag 52.3 | APJ ag conf inactive
CN1C(=O)N(CC(=O)N2CCN(c3ncccn3)CC2)C(=O)C12CCCCC2	none
O=C(OCC(=O)N1CCCC1=O)c1cc2ccccc2o1	APJ ag 15.9 | APJ ag conf inactive
O=C(CSc1nc2ccccc2c(=O)n1-c1ccccc1)N/N=C/C=C/c1ccccc1[N+](=O)[O-]	none
COc1ccc(OC)c(NC(=O)C2(C)CCN2C(=O)CC2CC2)c1 (stereo not given)	none (no result: APJ ag, APJ antag, CCR6 antag, PKA-R1A activ, PKA-R2B act)
COc1ccc(OC)c(N(CC(=O)Nc2cccc(C(F)(F)F)c2)S(C)(=O)=O)c1	none
O=C1NC[C@@H](CCCCN2C[C@H](Cc3ccccc3)N(CC3CCCCC3)C(=O)C2=O)N(CCc2ccccc2)C1=O	none (no result: APJ ag, APJ antag, CCR6 antag, PKA-R1A activ, PKA-R2B act)
Cc1cc(C)c2nc(C)cc(N/N=C/c3ccc(O)cc3)c2c1	APJ ag 41.9 | APJ ag conf inactive
CCCCCCn1cc(CN2CC(N3CCCCC3)CS2(=O)=O)nn1 (stereo not given)	none (no result: APJ ag, APJ antag, CCR6 antag, PKA-R1A activ, PKA-R2B act)
CCOC(=O)[C@]12CCCC=C1N(Cc1ccco1)C(=O)[C@H](CC(=O)NCC1CCCCC1)C2	none (no result: APJ ag, APJ antag, CCR6 antag, PKA-R1A activ, PKA-R2B act)
C[C@H](c1ccccc1)N1C[C@@H](COCc2ccccc2)Oc2cc(N3CC[C@@H](N(C)C)C3)ccc2S1(=O)=O	none (no result: APJ ag, APJ antag, CCR6 antag, PKA-R1A activ, PKA-R2B act)
O=C(Nc1cccc(F)c1)c1ccc(-c2cccnc2)c2ccoc12	none (no result: APJ ag, APJ antag, CCR6 antag, PKA-R1A activ, PKA-R2B act)
COc1ccc(/C(N)=N/OC(=O)c2cccc([N+](=O)[O-])c2C)cc1	APJ ag 18.0 | APJ ag conf inactive
CCC(C)NC(=O)CSC1=Nc2ccccc2C2=NC(CC(=O)NCc3ccc(F)cc3)C(=O)N12 (stereo not given)	APJ ag 51.2 | APJ ag conf inactive
O=C(CSc1nnc(-c2ccc(Cl)cc2)n1-c1ccc(Cl)cc1)N/N=C/c1ccco1	APJ ag 18.0 | APJ ag conf inactive
N/C(Cc1ccc(Cl)c(Cl)c1)=N\OC(=O)c1ccc(Br)o1	APJ ag 20.9 | APJ ag conf inactive
CSc1cccc(NC(=S)NC(=O)CCc2ccccc2)c1	APJ ag 43.1 | APJ ag conf 50.6
COc1ccc(C2=C(N)c3ccccc3C2=O)cc1	none
N=c1n(CC(=O)c2cccs2)c2ccccc2n1Cc1ccccc1	APJ ag 28.3 | APJ ag conf inactive
CN(C)CCN(C)C1CN(Cc2ccc(F)cc2)S(=O)(=O)C1 (stereo not given)	none (no result: APJ ag, APJ antag, CCR6 antag, PKA-R1A activ, PKA-R2B act)
Cc1cc(C)n2nc(SCC(=O)Nc3c(C)nn(-c4ccccc4)c3C)nc2n1	APJ ag 39.2 | APJ ag conf inactive
O=C(Nc1cc(C(F)(F)F)cc(C(F)(F)F)c1)O[C@@H]1c2ccccc2[C@@H]2Cc3csc[n+]3[C@H]12	none (no result: APJ ag, APJ antag, CCR6 antag, PKA-R1A activ, PKA-R2B act)
CC1(OC(=O)C2CCCC2)C(=O)C=C2C=C(c3ccsc3)N(C3CCCC3)C=C2C1=O (stereo not given)	APJ ag 104.1 | APJ ag conf inactive
COc1ccc(NC(=O)Cn2c(=O)oc3cc(Cl)ccc32)c(OC)c1	none
CC(C)C(=O)Nc1cc2c3c(c1)CCC(=O)N3CCC2	none
CN1CCN(c2ccc(NC(=O)COc3ccccc3[N+](=O)[O-])cc2)CC1	none
Fc1ccc2[nH]c3c(N4CCN(c5ccccc5)CC4)ncnc3c2c1	APJ ag 14.1 | APJ ag conf inactive
O=C1NC[C@H](CCCCN2C[C@H](Cc3ccc(O)cc3)N(CCc3ccc(O)cc3)C(=O)C2=O)N(CC2CCCCC2)C1=O	none (no result: APJ ag, APJ antag, CCR6 antag, PKA-R1A activ, PKA-R2B act)
N/C(Cc1ccccc1)=N\OC(=O)c1cccc2ccccc12	APJ ag 11.8 | APJ ag conf inactive
CCCSc1nc(O)c(C2OC(=O)c3c2ccc(OC)c3OC)c(=O)n1-c1ccccc1 (stereo not given)	APJ ag 23.4 | APJ ag conf inactive
